Results from ChEMBL document CHEMBL4765239, “Discovery of a Novel Highly Selective Histamine H4 Receptor Antagonist for the Treatment of Atopic Dermatitis” (J Med Chem, 2018).
Values after ≈ are worked out from the molar mass of the structure shown.

Columns and labels:
[1] = molecular target: Histamine H4 receptor (Homo sapiens, UniProt Q9H3N8); assay: Displacement of [3H]-histamine from recombinant human histamine H4 receptor expressed in CHO-K1 cell membranes measured after 30 mins by microbeta scintillation counting method; parameters: species or system Cell membrane
[2] = molecular target: Histamine H3 receptor (Homo sapiens, UniProt Q9Y5N1); assay: Displacement of [3H]-N-alpha-methylhistamine from recombinant human histamine H3 receptor expressed in CHO-K1 cell membranes measured after 30 mins by microbeta scintillation counting method; parameters: species or system Cell membrane
Procedure, shortened: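 Competitive binding on CHO-K1 membranes expressing human H3R ([3H]Nα-methylhistamine) or mouse H4R ([3H]histamine). Run in 50 mM Tris-HCl pH 7.4 for 30 min at 27 °C, then filtered onto 0.5% PEI-treated glass fiber and washed three times with ice-cold buffer. Bound radioactivity read by liquid scintillation counting.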

[3] = Intrinsic clearance in CD1 mouse liver microsomes at 5 uM incubated upto 30 mins in presence of NADPH by UPLC-UV analysis; type: ADME, Microsome; settings: read-out: CLH
Procedure, shortened: (§1)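 Test compound at 5 µM incubated with pooled CD-1 mouse or human liver microsomes plus 1 mM NADPH. Remaining compound measured by UPLC-UV at 0, 10, 20 and 30 min. CLint derived from the first-order elimination rate constant, normalized to microsomal protein.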

[4] = Intrinsic clearance in human liver microsomes at 5 uM incubated upto 30 mins in presence of NADPH by UPLC-UV analysis; type: ADME, Microsome; settings: read-out: CLH; procedure, shortened: as §1
[5] = Solubility of compound in SGF at pH 1.2 incubated for 2 hrs by UPLC-UV analysis; type: physicochemical
Procedure, shortened: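 Compound incubated at 37 °C in FaSSIF (pH 6.5) for 0.5 h or in SGF (pH 1.2) for 2 h. Filtered through 0.45 µm, concentration measured by UPLC-UV.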

[6] = Solubility of compound in FaSSIF at pH 6.5 incubated for 0.5 hrs by UPLC-UV analysis
[7] = molecular target: T1, 5-hydroxytryptamine receptor 3A (Homo sapiens) (UniProt P46098); assay: Displacement of [3H]BRL 43694 from human recombinant 5-HT3 receptor at 10 uM after 120 mins by scintillation counting analysis relative to control
T1 sequence (whole entry): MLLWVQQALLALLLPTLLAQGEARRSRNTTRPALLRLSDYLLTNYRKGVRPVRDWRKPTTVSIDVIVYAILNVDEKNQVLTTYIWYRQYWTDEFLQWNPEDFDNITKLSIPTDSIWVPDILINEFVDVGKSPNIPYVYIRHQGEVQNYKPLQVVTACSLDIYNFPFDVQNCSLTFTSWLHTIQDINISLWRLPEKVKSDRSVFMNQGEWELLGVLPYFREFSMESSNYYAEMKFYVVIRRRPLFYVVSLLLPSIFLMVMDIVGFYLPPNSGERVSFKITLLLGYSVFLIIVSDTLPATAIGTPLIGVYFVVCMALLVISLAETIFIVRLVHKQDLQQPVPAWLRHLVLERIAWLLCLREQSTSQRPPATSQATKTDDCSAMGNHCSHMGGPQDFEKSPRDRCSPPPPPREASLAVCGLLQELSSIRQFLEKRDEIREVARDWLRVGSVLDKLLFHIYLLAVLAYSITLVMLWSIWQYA

[8] = Lipophilicity, logD of the compound at pH 7.4; type: physicochemical; settings: buffer
[9] = Basicity constant, pKa of the compound; type: physicochemical
[10] = molecular target: T2, 5-hydroxytryptamine receptor 3A (Homo sapiens, UniProt P46098); assay: Displacement of [3H]BRL 43694 from human recombinant 5-HT3 receptor after 120 mins by scintillation counting analysis
T2 sequence (P46098 whole entry): T1 sequence (whole entry)

[11] = Cmax in ICR mouse at 50 mg/kg, po measured upto 24 hrs by LC-MS/MS analysis; type: ADME, organism-based; parameters: route oral, dose 50 mg/kg, time <=24; settings: in vivo
Procedure, shortened: (§2)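 Female ICR mice, n=3 per group, given test compound orally. Blood sampled at 0.5, 1, 2, 4, 7 and 24 h post dose; plasma levels quantified by LC-MS/MS. Parameters from non-compartmental analysis.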

[12] = Tmax in ICR mouse at 50 mg/kg, po measured upto 24 hrs by LC-MS/MS analysis; type: ADME, organism-based; settings: in vivo; procedure, shortened: as §2
[13] = AUC (all) in ICR mouse at 50 mg/kg, po measured upto 24 hrs by LC-MS/MS analysis; type: ADME, organism-based; parameters: route oral, dose 50 mg/kg, time <=24; settings: in vivo; procedure, shortened: as §2

Sequence of Histamine H3 receptor (Q9Y5N1 whole entry): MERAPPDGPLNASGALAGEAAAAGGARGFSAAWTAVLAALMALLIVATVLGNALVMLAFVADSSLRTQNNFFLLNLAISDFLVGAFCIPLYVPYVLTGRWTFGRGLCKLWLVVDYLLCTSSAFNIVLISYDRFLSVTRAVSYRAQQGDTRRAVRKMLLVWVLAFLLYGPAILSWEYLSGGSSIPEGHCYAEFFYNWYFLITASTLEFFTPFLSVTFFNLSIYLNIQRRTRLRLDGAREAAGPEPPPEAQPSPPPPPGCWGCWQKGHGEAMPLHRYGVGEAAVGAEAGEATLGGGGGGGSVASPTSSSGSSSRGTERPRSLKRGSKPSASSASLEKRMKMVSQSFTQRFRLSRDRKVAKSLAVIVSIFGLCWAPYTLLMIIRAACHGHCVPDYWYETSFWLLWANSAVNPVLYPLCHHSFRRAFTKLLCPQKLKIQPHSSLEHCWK

IC50 [1] | IC50 [2] | microsomal CLint at 5 µM [3] | microsomal CLint at 5 µM [4] | solubility at 2 h [5] | solubility at 0.5 h [6] | SMILES | further results
4.1 µM | – | – | – | – | – | CN[C@@H]1CCN(c2nc3ncc(Cl)cc3n3cnnc23)C1 | –
– | 71 µM | 3.13 µL/min/mg | 1.64 µL/min/mg | 1930 µg/mL (≈ 5.54 mM) | 679 µg/mL (≈ 1.95 mM) | CN1CCN(c2nc3ncc(Br)cc3n3cnnc23)CC1 | –
1.1 µM | – | – | – | – | – | CNC1CN(c2nc3ncc(Cl)cc3c3ncnn23)C1 | inhibition [7]: 32%
4.8 µM | – | – | – | – | – | CN(C)[C@@H]1CCN(c2nc3ncc(Cl)cc3n3cnnc23)C1 | –
5.2 µM | – | – | – | – | – | NC1CN(c2nc3ncc(Cl)cc3n3cnnc23)C1 | inhibition [7]: 24.5%
– | > 100 µM | 128 µL/min/mg | 6.5 µL/min/mg | 1410 µg/mL (≈ 5.09 mM) | 378 µg/mL (≈ 1.36 mM) | CN1CCN(C(=O)c2cc3cc(Cl)ccc3[nH]2)CC1 [JNJ-7777120] | –
– | 36 µM | 0.69 µL/min/mg | 1.63 µL/min/mg | – | – | CN1CCN(c2nc3nc(C#N)c(Cl)cc3n3cnnc23)CC1 | –
– | 43 µM | 2.05 µL/min/mg | 1.31 µL/min/mg | > 2000 µg/mL | 1230 µg/mL (≈ 3.65 mM) | CN1CCN(c2nc3ncc(C(F)(F)F)cc3n3cnnc23)CC1 | –
1.2 µM | – | – | – | – | – | CN(C)C1CN(c2nc3ncc(Cl)cc3n3cnnc23)C1 | inhibition ([7]; filed as antagonist): 77.5%
3 µM | – | 50.2 µL/min/mg | 8.21 µL/min/mg | 1920 µg/mL (≈ 7.14 mM) | > 2000 µg/mL | CN1CCN(c2nc3cccnc3n3cnnc23)CC1 | –
– | – | 4.94 µL/min/mg | 5.72 µL/min/mg | – | – | CN1CCN(c2nc3nc(OCC(F)(F)F)c(Cl)cc3n3cnnc23)CC1 | –
2.9 µM | 11 µM | – | – | – | – | CN1CCCN(c2nc3ncc(Cl)cc3n3cnnc23)CC1 | –
0.077 µM | – | 1.98 µL/min/mg | 0.6 µL/min/mg | > 2000 µg/mL | 1240 µg/mL (≈ 4.1 mM) | CN1CCN(c2nc3ncc(Cl)cc3n3cnnc23)CC1 | logD [8]: 0.95; inhibition ([7]; filed as antagonist): 100%; pKa [9]: 9.9; IC50 [10]: 0.057 µM; Cmax [11]: 4630 ng/mL; Tmax [12]: 30 min; AUC at 24 h [13]: 23600 ng·h/mL
– | – | – | – | – | – | Clc1cnc2nc(N3CCNCC3)c3nncn3c2c1 | pKa [9]: 8.9
0.053 µM | – | – | – | – | – | CNC1CN(c2nc3ncc(Cl)cc3n3nnnc23)C1 | inhibition [7]: 18%
0.17 µM | 41 µM | 10.4 µL/min/mg | 2.63 µL/min/mg | 1900 µg/mL (≈ 6.06 mM) | 80.2 µg/mL (≈ 0.256 mM) | CN1CCN(c2nc3ccc([N+](=O)[O-])cc3n3cnnc23)CC1 | –
> 10 µM | – | – | – | – | – | Clc1cnc2nc(N3CCN(C4CC4)CC3)c3nncn3c2c1 | –

IC50 [1] | IC50 [2] | microsomal CLint at 5 µM [3] | microsomal CLint at 5 µM [4] | solubility at 2 h [5] | solubility at 0.5 h [6] | SMILES | further results
– | 49 µM | – | – | – | – | CN1CCN(c2nc3ncc(Br)cc3n3nnnc23)CC1 | inhibition ([7]; filed as antagonist): 89%
– | – | 2.91 µL/min/mg | 5.17 µL/min/mg | 2000 µg/mL (≈ 7.05 mM) | 1900 µg/mL (≈ 6.72 mM) | Cc1cnc2nc(N3CCN(C)CC3)c3nncn3c2c1 | –
– | 73 µM | – | – | – | – | CN1CCN(c2nc3ncc(Cl)cc3n3nnnc23)CC1 | inhibition ([7]; filed as antagonist): 85%
6.3 µM | – | – | – | – | – | N[C@@H]1CCN(c2nc3ncc(Cl)cc3n3cnnc23)C1 | –
0.52 µM | – | 3.56 µL/min/mg | 3.28 µL/min/mg | – | – | CCOc1nc2nc(N3CCN(C)CC3)c3nncn3c2cc1Cl | –
> 10 µM | – | – | – | – | – | Clc1cnc2nc(N3CCCNCC3)c3nncn3c2c1 | –
2.3 µM | > 100 µM | 73.1 µL/min/mg | 11.5 µL/min/mg | > 2000 µg/mL | 1190 µg/mL (≈ 4.42 mM) | CN1CCN(c2nc3ccccc3n3cnnc23)CC1 | –
0.57 µM | 15 µM | 23.3 µL/min/mg | 7.51 µL/min/mg | > 2000 µg/mL | 1940 µg/mL (≈ 6.88 mM) | Cc1ccc2nc(N3CCN(C)CC3)c3nncn3c2c1 | –
3 µM | – | 5.36 µL/min/mg | 0.61 µL/min/mg | > 2000 µg/mL | > 2000 µg/mL | CN1CCN(c2nc3ncccc3n3cnnc23)CC1 | –
0.065 µM | – | – | – | – | – | CNC1CN(c2nc3ncc(Cl)cc3n3cnnc23)C1 | inhibition ([7]; filed as antagonist): 50%
– | 4.4 µM | 29.1 µL/min/mg | 5.83 µL/min/mg | > 2000 µg/mL | 227 µg/mL (≈ 0.75 mM) | CN1CCN(c2nc3ccc(Cl)cc3n3cnnc23)CC1 | IC50 ([1]; cho-k1): 0.022 µM; logD [8]: 2.12; Cmax [11]: 676 ng/mL; Tmax [12]: 40.2 min; AUC at 24 h [13]: 1680 ng·h/mL
– | 75 µM | – | – | – | – | CN1CCN(c2nc3ncc(Cl)cc3c3ncnn23)CC1 | inhibition ([7]; filed as antagonist): 96%
– | – | 3.74 µL/min/mg | 2.81 µL/min/mg | 1250 µg/mL (≈ 3.16 mM) | 126 µg/mL (≈ 0.319 mM) | CN1CCN(c2nc3ncc(I)cc3n3cnnc23)CC1 | –
– | 24 µM | 7.62 µL/min/mg | 3.84 µL/min/mg | 1800 µg/mL (≈ 4.97 mM) | 583 µg/mL (≈ 1.61 mM) | Cc1c(Br)cnc2nc(N3CCN(C)CC3)c3nncn3c12 | –
– | – | 5.28 µL/min/mg | 2.55 µL/min/mg | 1950 µg/mL (≈ 5.76 mM) | 163 µg/mL (≈ 0.482 mM) | CN1CCN(c2nc3nc(Cl)c(Cl)cc3n3cnnc23)CC1 | –
– | – | 2.8 µL/min/mg | 3.49 µL/min/mg | 1740 µg/mL (≈ 5.92 mM) | 417 µg/mL (≈ 1.42 mM) | CN1CCN(c2nc3ncc(C#N)cc3n3cnnc23)CC1 | –

SMILES | IC50 [1] | IC50 [2] | microsomal CLint at 5 µM [3] | microsomal CLint at 5 µM [4] | solubility at 2 h [5] | solubility at 0.5 h [6] | further results
CN1CCN(c2cc3ccc(Cl)cc3n3cnnc23)CC1 | 6.2 µM | > 100 µM | 8.43 µL/min/mg | 0.86 µL/min/mg | > 2000 µg/mL | > 2000 µg/mL | –
Clc1cnc2nc(N3CC4CCCNC4C3)c3nncn3c2c1 (configuration not stated) | > 10 µM | – | – | – | – | – | –
Clc1cnc2nc(N3CCN4CCCC4C3)c3nncn3c2c1 (configuration not stated) | 0.052 µM | 24 µM | – | – | – | – | –
